Measurements gathered from unrelated publications.
Protocols differ between the studies behind these lines.
Target: Serine/threonine-protein kinase DCLK2 (DCLK2, Homo sapiens, UniProt Q8N568)
Sequence (Q8N568 1-766, as in one of the studies): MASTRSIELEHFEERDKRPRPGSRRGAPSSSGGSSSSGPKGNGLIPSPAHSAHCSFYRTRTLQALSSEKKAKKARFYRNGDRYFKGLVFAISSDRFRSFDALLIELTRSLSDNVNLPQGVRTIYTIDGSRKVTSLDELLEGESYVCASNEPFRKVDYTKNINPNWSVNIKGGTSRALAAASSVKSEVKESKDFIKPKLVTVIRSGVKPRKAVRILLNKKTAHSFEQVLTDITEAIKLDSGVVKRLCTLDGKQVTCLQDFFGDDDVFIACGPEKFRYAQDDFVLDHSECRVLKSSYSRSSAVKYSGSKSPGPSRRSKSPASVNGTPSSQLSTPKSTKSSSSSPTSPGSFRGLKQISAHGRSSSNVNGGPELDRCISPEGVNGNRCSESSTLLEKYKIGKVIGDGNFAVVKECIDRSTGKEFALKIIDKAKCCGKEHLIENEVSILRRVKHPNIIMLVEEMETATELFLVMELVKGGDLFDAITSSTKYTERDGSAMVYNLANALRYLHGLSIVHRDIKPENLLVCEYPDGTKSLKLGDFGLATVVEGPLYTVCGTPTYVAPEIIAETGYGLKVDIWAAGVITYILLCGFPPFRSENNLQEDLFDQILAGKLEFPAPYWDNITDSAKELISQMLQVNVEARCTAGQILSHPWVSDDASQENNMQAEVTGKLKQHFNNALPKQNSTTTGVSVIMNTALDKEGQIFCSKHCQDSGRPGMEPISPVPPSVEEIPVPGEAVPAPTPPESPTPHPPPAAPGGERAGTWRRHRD

`O=C(Nc1cnn(-c2csc(C(=O)NC3COC3)c2)c1)Nc1c(F)cccc1Cl` has a remaining activity of 94.3% (enzyme activity; inhibitor; 5 µM).
The remaining signal of `Nc1ncnc2occ(-c3ccc(NC(=O)Nc4cc(C(F)(F)F)ccc4F)cc3)c12` is reported as 100% (cell-free assay; inhibitor; 20 µM).
For `COc1ccc2c(c1)O[C@H](c1ccc(OC)c(OC)c1)C[C@@H]2NC(=O)C1(c2ccc3c(c2)OC(F)(F)O3)CC1`, the remaining binding was 98% (cell-free assay; competition with immobilised ligand; 1 µM).
For `CN1CC(Oc2cnc(C#N)cc2-c2ccn3nc(NC(=O)C4CC4)cc3c2)C1`, the inhibition was -1% (enzyme activity; inhibitor; 1 µM).
For `CC(C)(C)c1nc(-c2cccc(NS(=O)(=O)c3c(F)cccc3F)c2F)c(-c2ccnc(N)n2)s1`, the remaining activity was 77% (enzyme activity; inhibitor; radiometric; 1 µM).
With `Cc1ccc(Nc2nccc(N(C)c3ccc4c(C)n(C)nc4c3)n2)cc1S(N)(=O)=O` the inhibition was -2% (enzyme activity; inhibitor; 0.3 µM).
For `CCS(=O)(=O)c1cc2cc(C[C@@](O)(CC(C)(C)c3ccc(F)cc3C(N)=O)C(F)(F)F)[nH]c2cn1`, the remaining binding was 100% (cell-free assay; competition with immobilised ligand; 1 µM).
For `C[S+]([O-])c1ccc(-c2nc(-c3ccncc3)c(-c3ccc(F)cc3)[nH]2)cc1` (stereo not shown), the remaining signal was 99.8% (cell-free assay; 0.5 µM).
`CCN(CC)CCNC(=O)c1c(C)[nH]c(/C=C2\C(=O)Nc3ccc(F)cc32)c1C` gave an inhibition of -2% (enzyme activity; inhibitor; 0.3 µM).
The inhibition of `COc1cc2ncnc(Nc3ccc(Oc4ccccc4)cc3C)c2cc1OC` is reported as 1% (enzyme activity; inhibitor; 1 µM).
The remaining activity of `Cc1cnc(NC2CCOCC2)nc1-n1cnc(C(=O)NC(CN)c2cc(F)cc(Cl)c2)c1` (stereo not shown) is reported as 83% (enzyme activity; inhibitor; radiometric; 1 µM).
The inhibition of `CNc1cccc2cc(C(=O)Nc3ccc(C(=O)O)cc3)c(=O)[nH]c12` is reported as -1.4% (enzyme activity; inhibitor; 10 µM).
The activity vs control of `Cc1cc(NC(=O)c2cccc3cc(-c4cccc5[nH]nc(N)c45)ccc23)ccc1F` is reported as 109% (enzyme activity; inhibitor; 0.1 µM).
With `COc1cc2c(N3CCN(C(=O)Nc4ccc(OC(C)C)cc4)CC3)ncnc2cc1OCCCN1CCCCC1` the remaining signal was 103% (cell-free assay; 0.5 µM).
For `Cc1noc([C@H]2C[C@@H](c3ccc(C(F)(F)F)cc3)CN(C(=O)N3CCS(=O)(=O)C3)C2)n1`, the remaining binding was 100% (cell-free assay; competition with immobilised ligand; 1 µM).
`O=C1NC(=O)c2cc(Nc3ccc(F)cc3)c(Nc3ccc(F)cc3)cc21` has a remaining signal of 100% (cell-free assay; 0.5 µM).
For `CNC(=O)Nc1ccc2c(c1)[C@@]1(CC2)OC(=O)N(CC(=O)N(Cc2ccc(F)cc2)[C@@H](C)C(F)(F)F)C1=O`, the remaining binding was 89% (cell-free assay; competition with immobilised ligand; 1 µM).
`Cn1cncc1C1=CN(c2ncnc3[nH]cnc23)CCS1` gave an inhibition of 12.8% (enzyme activity; inhibitor; radiometric; 50 nM).
`Cn1nc(C(=O)NCc2ccc(C(=O)O)cc2)cc1-c1ccc2[nH]ccc2c1` has a remaining binding of 92% (cell-free assay; competition with immobilised ligand; 0.1 µM).
`O=C(Nc1cnn(-c2csc(C(=O)NC3COC3)c2)c1)Nc1ccccc1Cl` has a remaining activity of 99.9% (enzyme activity; inhibitor; 5 µM).
The remaining activity of `CCCOc1ccc(OC)c(F)c1C(=O)c1ccc(C(=O)N[C@@H]2CNC[C@H]2NC(=O)c2ccc3[nH]ncc3c2)cc1` is reported as 33% (enzyme activity; inhibitor; 10 µM).
With `Cc1nccc(COC(=O)N2C[C@@H]3[C@@H](CNC(=O)c4ccc5[nH]nnc5c4)[C@@H]3C2)n1` the remaining binding was 100% (cell-free assay; competition with immobilised ligand; 1 µM).
